{
  "source": "ChEMBL document CHEMBL4765399",
  "about": "“Design, synthesis, and biological evaluation of 5-((8-methoxy-2-methylquinolin-4-yl)amino)-1H-indole-2-carbohydrazide derivatives as novel Nur77 modulators” (Eur J Med Chem, 2020)",
  "key": {"[1]": {"test_system": "HepG2", "assay": "Upregulation of RXRalpha expression in human HepG2 cells at 2 uM incubated for 2 to 12 hrs by Western blot analysis", "format": "functional, cell-based", "settings": "time 2-12 hrs", "outline": "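HepG2 cells given 2.0 µM for the indicated times. RXRα, RARγ and Nur77 detected by western blot: RIPA lysis with protease and phosphatase inhibitors, 40-80 µg protein by SDS-PAGE, nitrocellulose, 5% milk block, primary antibody overnight, HRP secondary, chemiluminescence read-out.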"}, "[2]": {"molecular_target": "T1, Nuclear receptor subfamily 4immunitygroup A member 1 (Homo sapiens, UniProt P22736)", "T1 sequence (P22736 whole entry)": "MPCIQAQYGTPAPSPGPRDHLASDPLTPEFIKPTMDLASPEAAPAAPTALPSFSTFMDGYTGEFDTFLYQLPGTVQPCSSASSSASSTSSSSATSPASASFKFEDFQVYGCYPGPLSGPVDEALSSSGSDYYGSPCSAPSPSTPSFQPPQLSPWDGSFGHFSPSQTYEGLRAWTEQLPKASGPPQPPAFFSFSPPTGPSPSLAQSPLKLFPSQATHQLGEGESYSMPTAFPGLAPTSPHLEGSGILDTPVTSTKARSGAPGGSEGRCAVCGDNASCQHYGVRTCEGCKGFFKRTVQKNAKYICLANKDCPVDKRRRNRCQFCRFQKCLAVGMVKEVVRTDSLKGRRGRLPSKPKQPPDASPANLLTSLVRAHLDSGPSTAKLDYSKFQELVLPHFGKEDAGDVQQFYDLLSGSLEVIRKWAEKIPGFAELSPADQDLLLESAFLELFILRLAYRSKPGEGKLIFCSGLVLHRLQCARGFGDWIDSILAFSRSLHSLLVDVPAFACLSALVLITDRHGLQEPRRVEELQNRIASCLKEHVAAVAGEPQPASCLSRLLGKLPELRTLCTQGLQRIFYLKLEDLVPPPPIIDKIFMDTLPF", "assay": "Modulation of Nur77 in human HepG2 cells assessed as induction of Nur77 translocation into cytoplasm from nucleus by measuring increase in protein expression in cytoplasm at 2 uM by western blot analysis", "format": "subcellular", "settings": "filed as modulator, time 1-8 hrs, TDE = time-dependent effect", "outline": "(§1)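 HepG2 given 2.0 µM for set times; cells swollen 10 min on ice in HEPES/NaCl/EDTA/CaCl2/MgCl2 buffer, 0.1% NP40 added, spun 15000 rpm 3 min at 4 °C giving cytoplasmic supernatant; pellet extracted in RIPA. Fractions blotted for Nur77, with PARP (nuclear) and tubulin (cytoplasmic) as loading controls.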"}, "[3]": {"molecular_target": "T1, Nuclear receptor subfamily 4immunitygroup A member 1", "assay": "Modulation of Nur77 in human HepG2 cells assessed as induction of endoplasmic reticulum translocation at 2 uM incubated for 6 hrs by ER-tracker based confocal microscopy", "format": "subcellular", "settings": "filed as modulator", "outline": "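HepG2 exposed to 2.0 µM for 6 h, then co-stained with Nur77 antibody and ER tracker; confocal imaging.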"}, "[4]": {"test_system": "QGY-7703", "assay": "Antiproliferative activity against human QGY-7703 cells assessed as reduction in cell viability at 2 uM by MTT assay", "format": "functional, cell-based", "settings": "time 12-48 hrs, TDE = time-dependent effect", "outline": "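Cells treated with 2.0 µM over a time course; viability read by MTT. HepG2, SMMC-7721 kept in DMEM, QGY-7703 in RPMI 1640, with 10% FBS at 37 °C and 5% CO2.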"}, "[5]": {"test_system": "QGY-7703", "assay": "Inhibition of colony formation in human QGY-7703 cells at 2 uM incubated for 24 hrs measured after cell culturing for 15 days in normal medium by crystal violet staining based assay", "format": "functional", "settings": "time 16.0 day", "outline": "(§2)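 500 HepG2, QGY-7703 or SMMC-7721 cells per well allowed to attach 24 h, exposed to DMSO or 2.0 µM for 24 h, then grown 15 days in plain medium. Colonies fixed 30 min in 4% paraformaldehyde, stained 15 min with 0.1% crystal violet, photographed and counted.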"}, "[6]": {"test_system": "SMMC-7721", "assay": "Inhibition of colony formation in human SMMC-7721 cells at 2 uM incubated for 24 hrs measured after cell culturing for 15 days in normal medium by crystal violet staining based assay", "format": "functional", "settings": "time 16.0 day", "outline": "as §2"}, "[7]": {"test_system": "HepG2", "assay": "Induction of morphological changes in human HepG2 cells assessed as vesicles accumulation at 1 to 2 uM incubated for 6 to 12 hrs by phase contrast microscopic analysis", "format": "functional, cell-based", "settings": "dose 1-2 µM, time 6-12 hrs", "outline": "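HepG2 cells given graded concentrations; morphology monitored at set time points by phase-contrast optical microscopy.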"}, "[8]": {"test_system": "HepG2", "assay": "Induction of autophagy in Nur77 knockout human HepG2 cells assessed as increase in GFP-LC3 puncta formation at 2 uM after 6 hrs by fluorescence microscopic method", "format": "functional, cell-based", "outline": "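HepG2, or HepG2 and shNur77 HepG2, transfected with GFP-LC3, then given vehicle or 2.0 µM for 6 h; GFP-LC3 puncta visualised by fluorescence microscopy alongside phase-contrast images.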"}, "[9]": {"test_system": "HepG2", "assay": "Induction of endoplasmic reticulum stress in human HepG2 cells assessed as increase in bip protein expression incubated for 12 hrs by Western blot analysis", "format": "functional, cell-based", "settings": "dose 0.5-2 µM", "outline": "(§3)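 HepG2, QGY-7703 and SMMC-7721 treated with graded concentrations for 12 h. Lysed in RIPA with inhibitors; 40-80 µg protein separated by SDS-PAGE, blotted to nitrocellulose, blocked 1 h in 5% milk, primary antibodies overnight (LC3, Beclin1, Bip, CHOP, TRB3), HRP secondaries, chemiluminescence.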"}, "[10]": {"test_system": "SMMC-7721", "assay": "Induction of endoplasmic reticulum stress in human SMMC-7721 cells assessed as increase in bip protein expression incubated for 12 hrs by Western blot analysis", "format": "functional, cell-based", "settings": "dose 0.5-2 µM", "outline": "as §3"}, "[11]": {"test_system": "SMMC-7721", "assay": "Induction of endoplasmic reticulum stress in human SMMC-7721 cells assessed as increase in CHOP protein expression incubated for 12 hrs by Western blot analysis", "format": "functional, cell-based", "settings": "dose 0.5-2 µM", "outline": "as §3"}, "[12]": {"test_system": "HepG2", "assay": "Induction of endoplasmic reticulum stress in Nur77 […] human HepG2 cells assessed as CHOP protein expression at 2 uM incubated for 6 to 12 hrs by Western blot analysis", "format": "functional, cell-based", "settings": "time 6-12 hrs", "outline": "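HepG2 and shNur77 HepG2 exposed to DMSO or 2.0 µM for 6 and 12 h; lysates immunoblotted for TRB3, Bip, CHOP and Nur77 (SDS-PAGE, nitrocellulose, overnight primary antibodies, HRP secondary, chemiluminescence).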"}, "[13]": {"test_system": "HepG2", "assay": "Induction of autophagy in human HepG2 cells assessed as LC3-II expression at 2 uM pretreated with ER stress inhibitor, 4-PBA for 2 hrs followed by incubation with compound for 12 hrs by Western blot analysis", "format": "functional, cell-based", "outline": "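HepG2 grown to confluence, pretreated 2 h with 2 mM 4-PBA, then exposed to test compound for a further 12 h; Western blot for PARP, cleaved caspase-3/-9, Bcl-2, Bax, Bip, EIF2a, TRB3 and LC3.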"}, "[14]": {"assay": "Toxicity in BALB/c mouse xenografted with human HepG2 cells assessed as effect on body weight at 10 to 20 mg/kg/day, ip administered for 15 days", "format": "organism-based", "settings": "in vivo, 360 h, dose 10-20 mg/kg/day, time 15 day", "outline": "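Male Balb/c mice, 4 weeks old, injected subcutaneously in the flank with 5×10^6 HepG2 cells. At about 100 mm³, 15 mice randomized into vehicle, 10 and 20 mg/kg groups. Dosed i.p. once daily for 15 days. Tumour size and body weight measured daily; mice euthanized at the end.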"}, "[15]": {"molecular_target": "T1, Nuclear receptor subfamily 4immunitygroup A member 1", "assay": "Modulation of Nur77 in human HepG2 cells assessed as induction of Nur77 translocation into cytoplasm from nucleus by measuring decrease in protein expression in nucleus at 2 uM by western blot analysis", "format": "subcellular", "settings": "filed as modulator, time 1-8 hrs, TDE = time-dependent effect", "outline": "as §1"}, "[16]": {"test_system": "HepG2", "assay": "Induction of apoptosis in human HepG2 cells assessed as late apoptotic cells at 1 uM incubated for 12 hrs by Annexin V-FITC/PI staining based flow cytometry (reference value: 1.1%)", "format": "functional"}, "[17]": {"test_system": "HepG2", "assay": "Induction of apoptosis in human HepG2 cells assessed as necrotic cells at 2 uM incubated for 12 hrs by Annexin V-FITC/PI staining based flow cytometry (reference value: 0.068 to 0.23%)", "format": "functional"}, "[18]": {"molecular_target": "T1, Nuclear receptor subfamily 4immunitygroup A member 1", "assay": "Modulation of Nur77 in human HepG2 cells assessed as induction of nuclear […] pretreated with nuclear export inhibitor, LMB followed by incubation with compound for 12 hrs by fluorescence microscopic analysis", "format": "cell-based"}, "[19]": {"test_system": "HepG2", "assay": "Induction of apoptosis in human HepG2 cells assessed as increase in cleaved PARP level pretreated with nuclear export inhibitor, LMB followed by incubation with compound for 12 hrs by western blot analysis", "format": "functional, cell-based"}, "[20]": {"test_system": "HepG2", "assay": "Induction of endoplasmic reticulum stress in human HepG2 cells transfected with shNur77 assessed as increase in PDI protein expression at 2 uM incubated for 6 hrs by confocal microsocopic analysis", "format": "functional, cell-based", "outline": "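HepG2, or HepG2 plus shNur77 HepG2, treated with 2.0 µM for 6 h, fixed in 4% paraformaldehyde 20 min, permeabilised 0.1% Triton X-100, blocked in 5% BSA, stained with PDI antibody and imaged by confocal fluorescence microscopy.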"}},
  "note": "Activity calls are given as the source filed them. The rule behind the calls is not given here.",
  "data": [
    {"smiles": "COc1cccc2c(Nc3ccc4[nH]c(C(=O)N/N=C/c5ccc(SC)cc5)cc4c3)cc(C)nc12", "values": [
      {"measurement": "Activity", "setting": "[1]", "result": "inactive"},
      {"measurement": "Activity", "setting": "[2]", "result": "Tde"},
      {"measurement": "Activity", "setting": "[3]", "result": "Active"},
      {"measurement": "Activity", "setting": "[4]", "result": "Tde"},
      {"measurement": "inhibition", "setting": "[5]", "result": "Active"},
      {"measurement": "inhibition", "setting": "[6]", "result": "Active"},
      {"measurement": "Activity", "setting": "[7]", "result": "Active"},
      {"measurement": "Activity", "setting": "[8]", "result": "inactive"},
      {"measurement": "Activity", "setting": "[9]", "result": "Dose-dependent effect"},
      {"measurement": "Activity", "setting": "[10]", "result": "Dose-dependent effect"},
      {"measurement": "Activity", "setting": "[11]", "result": "Dose-dependent effect"},
      {"measurement": "Activity", "setting": "[12]", "result": "inactive"},
      {"measurement": "Activity", "setting": "[13]", "result": "inactive"},
      {"measurement": "Activity", "setting": "[14]", "result": "Non-Toxic"},
      {"measurement": "Activity", "setting": "[15]", "result": "Tde"},
      {"measurement": "Activity", "setting": "[16]", "result": 16.1, "unit": "%"},
      {"measurement": "Activity", "setting": "[17]", "result": 0, "unit": "%"},
      {"measurement": "Activity", "setting": "[18]", "result": "inactive"},
      {"measurement": "Activity", "setting": "[19]", "result": "inactive"},
      {"measurement": "Activity", "setting": "[20]", "result": "inactive"}
    ]}
  ]
}
